The record followed here is publication PMC9058152 (RSC Advances, 2020).

In brackets after ≈: the same amount, converted by molar mass.

A word on the IC50: it is the concentration that gives 50% inhibition. The term MIC denotes the lowest concentration that inhibits growth of the organism. Read a low MIC as inhibition by little substance.

Experiment [1] deals with HepG-2 cells (human liver carcinoma). Kind of experiment: MTT cytotoxicity assay on HepG-2. The class given is cell-based. The following applies: HepG2, 48 h, read-out: IC50 (μM) ± SD HepG-2. In short, it runs like this: (§1)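 Cells grown in DMEM with 10% heat-inactivated FBS and 100 U ml⁻¹ penicillin/streptomycin at 37 °C, 5% CO₂. Seeded at 3 × 10⁴ cells per well and exposed for 48 h in serum-free medium to serial concentrations of test compound (DMSO), with doxorubicin as positive control. MTT (2.5 mg mL⁻¹) was added for 4 h, formazan dissolved in DMSO, and absorbance read at 570 nm. Viability was taken relative to untreated cells; triplicates were run on three days, and IC50 derived by probit analysis.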

In another experiment the target is T1, ovine COX-2 (Ovis aries, UniProt P79208).
T1 sequence (P79208 17-603): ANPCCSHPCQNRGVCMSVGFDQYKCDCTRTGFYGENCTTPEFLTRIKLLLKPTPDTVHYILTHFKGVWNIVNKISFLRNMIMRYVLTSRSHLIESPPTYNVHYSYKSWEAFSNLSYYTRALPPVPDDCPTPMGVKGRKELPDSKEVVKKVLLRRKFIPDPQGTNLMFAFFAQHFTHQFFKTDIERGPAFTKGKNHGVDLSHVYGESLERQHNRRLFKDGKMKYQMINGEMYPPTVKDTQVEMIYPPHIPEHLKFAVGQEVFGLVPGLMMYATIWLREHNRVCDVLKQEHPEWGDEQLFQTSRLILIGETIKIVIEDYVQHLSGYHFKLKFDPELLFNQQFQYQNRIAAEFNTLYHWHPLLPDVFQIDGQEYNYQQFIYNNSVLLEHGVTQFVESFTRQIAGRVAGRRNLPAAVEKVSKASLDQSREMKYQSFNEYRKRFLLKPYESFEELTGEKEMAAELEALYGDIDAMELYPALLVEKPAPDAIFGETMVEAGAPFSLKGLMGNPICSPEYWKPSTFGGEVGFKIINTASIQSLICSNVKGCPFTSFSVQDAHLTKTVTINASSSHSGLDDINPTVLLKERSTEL
Description: COX-2 inhibition enzyme immunoassay. The class given is biochemical. The following applies: for Selectivity index (SI): COX-1 IC50/COX-2 IC50.

Another experiment addresses T2, ovine COX-1 (Ovis aries, UniProt P05979).
T2 sequence (P05979 25-600): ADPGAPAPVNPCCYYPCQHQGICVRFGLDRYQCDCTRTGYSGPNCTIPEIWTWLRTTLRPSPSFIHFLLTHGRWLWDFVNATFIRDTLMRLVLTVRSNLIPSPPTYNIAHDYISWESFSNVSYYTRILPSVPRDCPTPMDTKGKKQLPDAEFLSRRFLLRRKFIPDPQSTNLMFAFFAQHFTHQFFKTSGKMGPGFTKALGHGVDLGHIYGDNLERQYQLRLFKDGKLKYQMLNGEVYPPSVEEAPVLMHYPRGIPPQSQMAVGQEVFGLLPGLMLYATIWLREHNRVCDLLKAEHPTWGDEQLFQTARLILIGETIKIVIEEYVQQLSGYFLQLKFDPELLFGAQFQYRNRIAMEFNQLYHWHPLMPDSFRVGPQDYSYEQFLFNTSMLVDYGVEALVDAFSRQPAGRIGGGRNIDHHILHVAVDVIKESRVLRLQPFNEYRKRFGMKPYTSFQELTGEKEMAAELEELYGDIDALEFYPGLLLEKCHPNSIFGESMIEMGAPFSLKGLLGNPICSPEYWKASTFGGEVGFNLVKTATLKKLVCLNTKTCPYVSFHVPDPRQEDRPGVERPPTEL
Kind of experiment: COX-1 inhibition enzyme immunoassay. The class given is biochemical.

The test system of experiment [2] is Mycobacterium tuberculosis (RCMB 010126). Kind of experiment: Microplate Alamar blue assay. The class given is cell-based. The following applies: RCMB010126, Mycobacterium tuberculosis RCMB 010126, MABA. Background: Alamar Blue is a resazurin reagent that responds to reducing activity.
Experiment [3] concerns MCF-7 cells (human breast adenocarcinoma). Kind of experiment: MTT cytotoxicity assay on MCF-7. The following applies: MCF7, 48 h, read-out: IC50 (μM) ± SD MCF-7. The class given is cell-based. The gist of the method:
as §1
In general terms: Formazan colour is commonly taken as a measure of viable cells.

Take `Cc1ccc(-n2cc(C(=O)c3ccc4ccccc4c3O)cc(C#N)c2=O)cc1` [Compound 3b, 5-(1-Hydroxy-2-naphthoyl)-2-oxo-1-(p-tolyl)nicotinonitrile]: the IC50 in experiment [1] is 36.8 ± 3.9 µM; at ovine COX-2, 6.05 µM; against ovine COX-1 it was 464 µM; in experiment [3] it was 9.2 ± 0.6 µM. Further, at ovine COX-2, the “Selectivity index (SI)” value is listed as 76.7. The compound further showed a minimum inhibitory concentration (MIC) in experiment [2] of 3.9 µg/mL (≈ 10.3 µM).

As to `COc1ccc(-n2cc(C(=O)c3ccc4ccccc4c3O)cc(C#N)c2=O)cc1` [Compound 3c, 5-(1-Hydroxy-2-naphthoyl)-1-(4-methoxyphenyl)-2-oxo-nicotinonitrile], the IC50 in experiment [1] is 27.8 ± 2.4 µM; on ovine COX-2, 0.53 µM; on ovine COX-1, 789 µM; in experiment [3], 8.5 ± 0.7 µM. Moreover, the “Selectivity index (SI)” value on ovine COX-2 worked out at 1490.

Consider `N#Cc1cc(C(=O)c2ccc3ccccc3c2O)cn(-c2ccc(Br)cc2)c1=O` [Compound 3d, 1-(4-Bromophenyl)-5-(1-hydroxy-2-naphthoyl)-2-oxo-nicotinonitrile], for which the IC50 in experiment [1] was 30.1 ± 2.6 µM; at ovine COX-2, 1.46 µM; against ovine COX-1, 1420 µM; in experiment [3], 8.9 ± 0.7 µM. Moreover, the “Selectivity index (SI)” value on ovine COX-2 came to 972.9. This compound registered an MIC in experiment [2] below 1 µg/mL.

On to `N#Cc1cc(C(=O)c2ccc3ccccc3c2O)cn(-c2ccc([N+](=O)[O-])cc2)c1=O` [Compound 3e, 5-(1-Hydroxy-2-naphthoyl)-1-(4-nitrophenyl)-2-oxo-nicotinonitrile], for which the IC50 was 25.3 ± 2.1 µM in experiment [1], 1.68 µM against ovine COX-2, 283 µM on ovine COX-1 and 9.3 ± 1.1 µM in experiment [3]. The “Selectivity index (SI)” value at ovine COX-2 was found to be 168.7. For the same compound, the MIC in experiment [2] was below 2 µg/mL.

`Cc1c(-n2cc(C(=O)c3ccc4ccccc4c3O)cc(C#N)c2=O)c(=O)n(-c2ccccc2)n1C` [Compound 3f, 1-(1,5-Dimethyl-3-oxo-2-phenyl-2,3-dihydro-1H-pyrazol-4-yl)-5-(1-hydroxy-2-naphthoyl)-2-oxo-nicotinonitrile]: the IC50 is 30.5 ± 3.1 µM in experiment [1], 16.4 µM at ovine COX-2, 728 µM against ovine COX-1 and 10.5 ± 1.1 µM in experiment [3]. Moreover, the “Selectivity index (SI)” value at ovine COX-2 turned out to be 44.5. In experiment [2], this compound yielded an MIC below 2 µg/mL.

Take `Cc1cnc(-n2cc(C(=O)c3ccc4ccccc4c3O)cc(C#N)c2=O)s1` [Compound 3g, 5-(1-Hydroxy-2-naphthoyl)-1-(5-methylthiazol-2-yl)-2-oxo-nicotinonitrile]: the IC50 in experiment [1] is 28.5 ± 2.9 µM; at ovine COX-2 it was 48 µM; against ovine COX-1, 2580 µM; in experiment [3], 12.1 ± 1.2 µM. The “Selectivity index (SI)” value on ovine COX-2 came out at 53.8. In addition, 3.9 µg/mL (≈ 10.1 µM) was the least that counted as inhibitory in experiment [2] (MIC).

Turning to `N#Cc1cc(C(=O)c2ccc3ccccc3c2O)cn(-c2nc3ccccc3s2)c1=O` [Compound 3h, 1-(Benzo[d]thiazol-2-yl)-5-(1–Hydroxy-2-naphthoyl)-2-oxo-nicotinonitrile], the IC50 in experiment [1] is 28.1 ± 3.1 µM; at ovine COX-2, 0.496 µM; against ovine COX-1, 684 µM; in experiment [3] it was 10.3 ± 1.2 µM. Further, on ovine COX-2, the “Selectivity index (SI)” value was 1380. For the same compound, the MIC in experiment [2] was below 2 µg/mL.

In the case of `CC(=Nn1cc(C(=O)c2ccc3ccccc3c2O)cc(C#N)c1=O)c1cc2ccccc2oc1=O` [Compound 3i, 5-(1-hydroxy-2-naphthoyl)-2-oxo-1-((1-(2-oxo-2H-chromen-3-yl)ethylidene)amino)nicotinonitrile], the IC50 in experiment [1] was 30.5 ± 2.9 µM; against ovine COX-2, 13.5 µM; at ovine COX-1 it was 1500 µM; in experiment [3], 9.7 ± 0.8 µM. Moreover, the “Selectivity index (SI)” value on ovine COX-2 is on record as 111.3. For the same compound, the MIC in experiment [2] is below 1 µg/mL.

Take `N#CCC(=O)NN=Cc1coc2c(ccc3ccccc32)c1=O` [Compound 5, 2-cyano-N′-((4-oxo-4H-benzo[h]chromen-3-yl)methylene)acetohydrazide]: the IC50 in experiment [1] was 41.6 ± 3.5 µM; against ovine COX-2, 24.6 µM; at ovine COX-1, 2070 µM; in experiment [3] it was 10.7 ± 1.2 µM. In addition, the “Selectivity index (SI)” value at ovine COX-2 is reported as 84.3. Moreover, in experiment [2], the MIC came to 3.9 µg/mL (≈ 12.8 µM).

For the compound `O=C(c1cnc2[nH]nc(O)c2c1)c1ccc2ccccc2c1O` [Compound 6, 5-(1-hydroxy-2-naphthoyl)-3-hydroxy-1H-pyrazolo [3,4-b]pyridine], the IC50 in experiment [1] was 34.9 ± 2.8 µM; at ovine COX-2 it was 30.5 µM; against ovine COX-1, 1070 µM; in experiment [3], 9.1 ± 0.5 µM. The “Selectivity index (SI)” value at ovine COX-2 was determined as 35.0. In experiment [2], this compound displayed an MIC below 2 µg/mL.

Regarding `O=C(C1=CNC(=S)NN=C1)c1ccc2ccccc2c1O` [Compound 7, 6-(1-Hydroxy-2-naphthoyl)-3-thioxo-3,4-dihydro-2H-1,2,4-triazepine], the IC50 in experiment [1] is 28.8 ± 2.5 µM; against ovine COX-2 it was 1.24 µM; on ovine COX-1, 732 µM; in experiment [3], 10.5 ± 0.9 µM. The “Selectivity index (SI)” value on ovine COX-2 came out at 588.6. In experiment [2], this compound displayed an MIC below 2 µg/mL.

Consider `O=C(C1=CSc2ccccc2N=C1)c1ccc2ccccc2c1O` [Compound 8, 3-(1-Hydroxy-2-naphthoyl)benzo[b][1,4]thiazepine], for which the IC50 in experiment [1] is 36.5 ± 3.4 µM; against ovine COX-2, 0.754 µM; against ovine COX-1 it was 858 µM; in experiment [3], 9.7 ± 1.1 µM. Besides, at ovine COX-2, the “Selectivity index (SI)” value was determined as 1138. Inhibition of growth in experiment [2] (MIC) required 7.81 µg/mL (≈ 23.6 µM).

For `CCOC1Oc2c(ccc3ccccc23)-c2n[nH]cc21` (centres unmarked) [Compound 10, 11-ethoxy-2,11-dihydrobenzo[7,8]chromeno[4,3-c]pyrazole], the IC50 is 34.5 ± 2.6 µM in experiment [1], 1.01 µM on ovine COX-2, 1000 µM at ovine COX-1 and 9.3 ± 0.5 µM in experiment [3]. The “Selectivity index (SI)” value at ovine COX-2 was determined as 989.3. Besides, in experiment [2], it took 7.81 µg/mL (≈ 29.3 µM) to inhibit growth (MIC).

Turning to `Cc1c(N=Cc2coc3c(ccc4ccccc43)c2=O)c(=O)n(-c2ccccc2)n1C` [Compound 12a, 1,5-Dimethyl-4-(((4-oxo-4H-benzo[h]chromen-3-yl)methylene)amino)-2-phenyl-1,2-dihydro-3H-pyrazol-3-one], the IC50 is 35.5 ± 3.6 µM in experiment [1], 24.7 µM on ovine COX-2, 1220 µM against ovine COX-1 and 10.2 ± 1.2 µM in experiment [3]. Moreover, the “Selectivity index (SI)” value at ovine COX-2 was 49.5. The same compound had an MIC in experiment [2] of 62.5 µg/mL (≈ 153 µM).

For `O=c1c(C=Nc2nc3ccccc3s2)coc2c1ccc1ccccc12` [Compound 12b, 3-((Benzo[d]thiazol-2-ylimino)methyl)-4H-benzo[h]chromen-4-one], the IC50 is 40.1 ± 3.9 µM in experiment [1], 1.37 µM against ovine COX-2, 1340 µM on ovine COX-1 and 8.9 ± 0.7 µM in experiment [3]. Further, the “Selectivity index (SI)” value on ovine COX-2 stood at 971.8. This compound displayed an MIC in experiment [2] of 15.6 µg/mL (≈ 43.9 µM).

As for `COc1cccc2c1C(=O)c1c(O)c3c(c(O)c1C2=O)C[C@@](O)(C(=O)CO)C[C@@H]3O[C@H]1C[C@H](N)[C@H](O)[C@H](C)O1` [DOXO, Doxorubicin, reference compound], the IC50 in experiment [1] was found to be 28.5 ± 1.9 µM; in experiment [3] it was 10.3 ± 0.8 µM.

For `NNC(=O)c1ccncc1` [IN, Isoniazid, reference compound], the MIC in experiment [2] was found to be 0.24 µg/mL (≈ 1.75 µM).
